# Reference: PMC6226115 (Clinical and Translational Science, 2018)
# Values joined by “and” are separate entries in the source; they are usually repeats but may differ in a detail not shown here. Equal values may be shown once. “Also recorded” adds a separate entry of the source.
# Experiments:
# [1] = system: glycine levels in the rat cerebrospinal fluid (CSF); experiment: Glycine in rat CSF after single oral dose; type: in vivo; conditions: 90 min
# Method in brief: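 Male Wistar rats were acclimatised 1 h in the test room, then dosed orally once with vehicle (0.5% Natrosol, 0.01% Tween-80) or 0.2, 0.6 or 2 mg/kg (n = 8 each). After 90 min, CSF was drawn by cisterna magna puncture under anaesthesia and frozen at −70°C. Glycine was quantified by LC-MS/MS. Data are mean ± SEM, compared with vehicle by one-way ANOVA with Dunnett's test.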
# glycine in CSF = experiment: Phase I pharmacodynamics: glycine in CSF; type: in vivo, human; conditions: for E 14, increase in glycine in CSF from baseline at 14 hours: 14 h after first dose; for E 14, increase in glycine in CSF from baseline at 14 hours / E max, maximum increase in glycine in CSF from baseline / Ratio of AUECdiff, 0–14 (glycine in CSF) / E 312, increase in glycine in CSF from baseline at 312 hours: mean (SD); for E max, maximum increase in glycine in CSF from baseline / Ratio of AUECdiff, 0–14 (glycine in CSF): after first dose; for E 312, increase in glycine in CSF from baseline at 312 hours: before last dose (steady state trough)
# Method in brief: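 Healthy male volunteers took 5, 10, 25 or 50 mg orally each morning for 14 days in sequential ascending groups. CSF was drawn by lumbar catheter: three predose samples ~30 min apart, then hourly to 14 h after the first dose. A single lumbar puncture was taken before the day-14 dose. Glycine was measured by validated HPLC-MS/MS as its Marfey's derivative and expressed as % change from baseline (mean of three predose values).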
# [2] = Phase I safety and tolerability; type: in vivo, human
# Method in brief: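 In a nonrandomised, open-label phase I study, healthy men received 5, 10, 25 or 50 mg once daily for 14 days, with CSF sampled through a lumbar catheter. Safety was scored as the number of subjects with adverse events and summarised descriptively.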
# [3] = previously observed; cited from earlier work
# [4] = 5 mg once daily for 14 days (n = 6)
# [5] = 10 mg once daily for 14 days (n = 6)
# [6] = 25 mg once daily for 14 days (n = 8)
# [7] = 50 mg once daily for 14 days (n = 5)
# [8] = total on-treatment, all doses (n = 25)
structure (smiles),measurement,setting,value
C[C@@H](Oc1ccc(S(C)(=O)=O)cc1C(=O)N1C[C@@H]2C[C@]2(c2cc(C(F)(F)F)on2)C1)C(F)(F)F [BI 425809],Increase of glycine CSF levels relative to vehicle,"[1]; 0.2 mg/kg single oral dose, not significant",30%
same,Increase of glycine CSF levels relative to vehicle,"[1]; 0.6 mg/kg single oral dose, P < 0.05",61%
same,Increase of glycine CSF levels relative to vehicle,"[1]; 2 mg/kg single oral dose, P < 0.01",78%
same,"E 14, increase in glycine in CSF from baseline at 14 hours","glycine in CSF; 5 mg, N = 6",18.0 (32.1) %
same,"E max, maximum increase in glycine in CSF from baseline","glycine in CSF; 5 mg, N = 6",35.3 (26.4) %
same,"Ratio of AUECdiff, 0–14 (glycine in CSF)","glycine in CSF; 5 mg, N = 6",16.0 (17.4) %
same,"E 312, increase in glycine in CSF from baseline at 312 hours","glycine in CSF; 10 mg once daily, N = 4",57% and 57.0 (48.3) %
same,"E 14, increase in glycine in CSF from baseline at 14 hours","glycine in CSF; 10 mg, N = 6",39.8 (14.5) %
same,"E max, maximum increase in glycine in CSF from baseline","glycine in CSF; 10 mg, N = 6",62.3 (15.3) %
same,"Ratio of AUECdiff, 0–14 (glycine in CSF)","glycine in CSF; 10 mg, N = 6",37.0 (12.1) %
same,"E 312, increase in glycine in CSF from baseline at 312 hours","glycine in CSF; 25 mg once daily, N = 6",38% and 37.9 (45.8) %
same,"E 14, increase in glycine in CSF from baseline at 14 hours","glycine in CSF; 25 mg, N = 6",60.9 (60.7) %
same,"Ratio of AUECdiff, 0–14 (glycine in CSF)","glycine in CSF; 25 mg, N = 6",53.0 (30.5) %
same,"E max, maximum increase in glycine in CSF from baseline","glycine in CSF; 25 mg, N = 8",136 (107) %
same,"E 312, increase in glycine in CSF from baseline at 312 hours","glycine in CSF; 50 mg once daily, N = 5",123% and 123 (52.5) %
same,"E 14, increase in glycine in CSF from baseline at 14 hours","glycine in CSF; 50 mg, N = 5",50.6 (33.8) %
same,"E max, maximum increase in glycine in CSF from baseline","glycine in CSF; 50 mg, N = 5",91.9 (89.9) %
same,"Ratio of AUECdiff, 0–14 (glycine in CSF)","glycine in CSF; 50 mg, N = 5",47.0 (35.3) %
same,Time at which CSF glycine levels reached their maximum,"glycine in CSF; healthy volunteers, single oral doses, over dose groups",6 to 10 h
same,"Abdominal pain, subjects with AE",[2]; [4],0 n (%)
same,"Back pain, subjects with AE",[2]; [4],3 (50.0) n (%)
same,"Catheter site pain, subjects with AE",[2]; [4],1 (16.7) n (%)
same,"Diarrhea, subjects with AE",[2]; [4],0 n (%)
same,"Dizziness, subjects with AE",[2]; [4],0 n (%)
same,"Dry mouth, subjects with AE",[2]; [4],0 n (%)
same,"Fatigue, subjects with AE",[2]; [4],0 n (%)
same,"Gingivitis, subjects with AE",[2]; [4],0 n (%)
same,"Muscle spasms, subjects with AE",[2]; [4],1 (16.7) n (%)
same,"Musculoskeletal stiffness, subjects with AE",[2]; [4],0 n (%)
same,"Nasopharyngitis, subjects with AE",[2]; [4],0 n (%)
same,"Nausea, subjects with AE",[2]; [4],1 (16.7) n (%)
same,"Neck pain, subjects with AE",[2]; [4],0 n (%)
same,"Paraesthesia, subjects with AE",[2]; [4],1 (16.7) n (%)
same,"Procedural headache, subjects with AE",[2]; [4],4 (66.7) n (%)
same,"Procedural pain, subjects with AE",[2]; [4],0 n (%)
same,"Somnolence, subjects with AE",[2]; [4],1 (16.7) n (%)
same,"Tension headache, subjects with AE",[2]; [4],0 n (%)
same,Total with AEs (treatment-emergent),[2]; [4],5 (83.3) n (%)
same,"Upper abdominal pain, subjects with AE",[2]; [4],0 n (%)
same,"Vomiting, subjects with AE",[2]; [4],1 (16.7) n (%)
same,"Wound, subjects with AE",[2]; [4],0 n (%)
same,"Abdominal pain, subjects with AE",[2]; [5],0 n (%)
same,"Back pain, subjects with AE",[2]; [5],0 n (%)
same,"Catheter site pain, subjects with AE",[2]; [5],0 n (%)
same,"Diarrhea, subjects with AE",[2]; [5],0 n (%)
same,"Dizziness, subjects with AE",[2]; [5],1 (16.7) n (%)
same,"Dry mouth, subjects with AE",[2]; [5],0 n (%)
same,"Fatigue, subjects with AE",[2]; [5],0 n (%)
same,"Gingivitis, subjects with AE",[2]; [5],1 (16.7) n (%)
same,"Muscle spasms, subjects with AE",[2]; [5],0 n (%)
same,"Musculoskeletal stiffness, subjects with AE",[2]; [5],0 n (%)
same,"Nasopharyngitis, subjects with AE",[2]; [5],0 n (%)
same,"Nausea, subjects with AE",[2]; [5],2 (33.3) n (%)
same,"Neck pain, subjects with AE",[2]; [5],1 (16.7) n (%)
same,"Paraesthesia, subjects with AE",[2]; [5],0 n (%)
same,"Procedural headache, subjects with AE",[2]; [5],4 (66.7) n (%)
same,"Procedural pain, subjects with AE",[2]; [5],0 n (%)
same,"Somnolence, subjects with AE",[2]; [5],0 n (%)
same,"Tension headache, subjects with AE",[2]; [5],0 n (%)
same,Total with AEs (treatment-emergent),[2]; [5],5 (83.3) n (%)
same,"Upper abdominal pain, subjects with AE",[2]; [5],0 n (%)
same,"Vomiting, subjects with AE",[2]; [5],1 (16.7) n (%)
same,"Wound, subjects with AE",[2]; [5],1 (16.7) n (%)
same,"Abdominal pain, subjects with AE",[2]; [6],1 (12.5) n (%)
same,"Back pain, subjects with AE",[2]; [6],4 (50.0) n (%)
same,"Catheter site pain, subjects with AE",[2]; [6],0 n (%)
same,"Diarrhea, subjects with AE",[2]; [6],1 (12.5) n (%)
same,"Dizziness, subjects with AE",[2]; [6],1 (12.5) n (%)
same,"Dry mouth, subjects with AE",[2]; [6],1 (12.5) n (%)
same,"Fatigue, subjects with AE",[2]; [6],1 (12.5) n (%)
same,"Gingivitis, subjects with AE",[2]; [6],0 n (%)
same,"Muscle spasms, subjects with AE",[2]; [6],0 n (%)
same,"Musculoskeletal stiffness, subjects with AE",[2]; [6],1 (12.5) n (%)
same,"Nasopharyngitis, subjects with AE",[2]; [6],0 n (%)
same,"Nausea, subjects with AE",[2]; [6],2 (25.0) n (%)
same,"Neck pain, subjects with AE",[2]; [6],1 (12.5) n (%)
same,"Paraesthesia, subjects with AE",[2]; [6],0 n (%)
same,"Procedural headache, subjects with AE",[2]; [6],5 (62.5) n (%)
same,"Procedural pain, subjects with AE",[2]; [6],1 (12.5) n (%)
same,"Somnolence, subjects with AE",[2]; [6],0 n (%)
same,"Tension headache, subjects with AE",[2]; [6],1 (12.5) n (%)
same,Total with AEs (treatment-emergent),[2]; [6],8 (100.0) n (%)
same,"Upper abdominal pain, subjects with AE",[2]; [6],1 (12.5) n (%)
same,"Vomiting, subjects with AE",[2]; [6],2 (25.0) n (%)
same,"Wound, subjects with AE",[2]; [6],0 n (%)
same,"Abdominal pain, subjects with AE",[2]; [7],0 n (%)
same,"Back pain, subjects with AE",[2]; [7],1 (20.0) n (%)
same,"Catheter site pain, subjects with AE",[2]; [7],0 n (%)
same,"Diarrhea, subjects with AE",[2]; [7],0 n (%)
same,"Dizziness, subjects with AE",[2]; [7],0 n (%)
same,"Dry mouth, subjects with AE",[2]; [7],0 n (%)
same,"Fatigue, subjects with AE",[2]; [7],1 (20.0) n (%)
same,"Gingivitis, subjects with AE",[2]; [7],0 n (%)
same,"Muscle spasms, subjects with AE",[2]; [7],0 n (%)
same,"Musculoskeletal stiffness, subjects with AE",[2]; [7],0 n (%)
same,"Nasopharyngitis, subjects with AE",[2]; [7],1 (20.0) n (%)
same,"Nausea, subjects with AE",[2]; [7],0 n (%)
same,"Neck pain, subjects with AE",[2]; [7],1 (20.0) n (%)
same,"Paraesthesia, subjects with AE",[2]; [7],0 n (%)
same,"Procedural headache, subjects with AE",[2]; [7],3 (60.0) n (%)
same,"Procedural pain, subjects with AE",[2]; [7],0 n (%)
same,"Somnolence, subjects with AE",[2]; [7],0 n (%)
same,"Tension headache, subjects with AE",[2]; [7],0 n (%)
same,Total with AEs (treatment-emergent),[2]; [7],4 (80.0) n (%)
same,"Upper abdominal pain, subjects with AE",[2]; [7],0 n (%)
same,"Vomiting, subjects with AE",[2]; [7],0 n (%)
same,"Wound, subjects with AE",[2]; [7],0 n (%)
same,"AEs of special interest, deaths, serious AEs on-treatment","[2]; healthy male volunteers, 5 to 50 mg for 14 days","no protocol‐specified AEs of special interest, deaths, or other serious AEs reported"
same,Safety and tolerability (in words),"[2]; healthy male volunteers, multiple oral doses 5 to 50 mg for 14 days","safe and well tolerated; also recorded: generally well tolerated; also recorded: well tolerated, with no indication of safety concerns"
same,Subjects reporting back pain,[2]; of the 25 subjects treated (8 subjects),32.0%
same,Subjects reporting procedural headache,[2]; of the 25 subjects treated (16 subjects),64.0%
same,Subjects reporting at least one treatment-emergent AE,[2]; of the 25 subjects treated (22 subjects),88.0%
same,"Abdominal pain, subjects with AE",[2]; [8],1 (4.0) n (%)
same,"Back pain, subjects with AE",[2]; [8],8 (32.0) n (%)
same,"Catheter site pain, subjects with AE",[2]; [8],1 (4.0) n (%)
same,"Diarrhea, subjects with AE",[2]; [8],1 (4.0) n (%)
same,"Dizziness, subjects with AE",[2]; [8],2 (8.0) n (%)
same,"Dry mouth, subjects with AE",[2]; [8],1 (4.0) n (%)
same,"Fatigue, subjects with AE",[2]; [8],2 (8.0) n (%)
same,"Gingivitis, subjects with AE",[2]; [8],1 (4.0) n (%)
same,"Muscle spasms, subjects with AE",[2]; [8],1 (4.0) n (%)
same,"Musculoskeletal stiffness, subjects with AE",[2]; [8],1 (4.0) n (%)
same,"Nasopharyngitis, subjects with AE",[2]; [8],1 (4.0) n (%)
same,"Nausea, subjects with AE",[2]; [8],5 (20.0) n (%)
same,"Neck pain, subjects with AE",[2]; [8],3 (12.0) n (%)
same,"Paraesthesia, subjects with AE",[2]; [8],1 (4.0) n (%)
same,"Procedural headache, subjects with AE",[2]; [8],16 (64.0) n (%)
same,"Procedural pain, subjects with AE",[2]; [8],1 (4.0) n (%)
same,"Somnolence, subjects with AE",[2]; [8],1 (4.0) n (%)
same,"Tension headache, subjects with AE",[2]; [8],1 (4.0) n (%)
same,Total with AEs (treatment-emergent),[2]; [8],22 (88.0) n (%)
same,"Upper abdominal pain, subjects with AE",[2]; [8],1 (4.0) n (%)
same,"Vomiting, subjects with AE",[2]; [8],4 (16.0) n (%)
same,"Wound, subjects with AE",[2]; [8],1 (4.0) n (%)
same,Subjects who discontinued due to AEs,"[2]; two subjects of 25 (5-mg and 10-mg dose groups), AEs not considered drug-related",8.0%
same,Attainment of steady state after administration,[3],≤ 8 days
same,Half-life,[3],~ 40 hours
